# Assay outcomes deposited in PubChem BioAssay by several laboratories.
# Sampled rows, rich in hits. Any-hit rate of the full collection: about 1.6%.
# UCH37 DUB inh = blocks the human deubiquitinase UCH37; Q9Y5K5; purified proteasome/UCH37, Ub-AMC cleavage fluorescence; inhibition, % (no concentration beside the values); actives 0.33% (n = 330,000); AID 588478;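 active = mean inhibition over replicate wells above about 20%, limit read from the data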;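 note: 0% = compound-free wells with enzyme and 100% = wells lacking proteasome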
#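 Schedule: 30 min plus 25 min, room temperature / Material: human UCH37 within purified proteasomes / Technique: AMC fluorescence intensity at 355/460 nm / Buffer or medium: pH 7.4 Tris-HCl (50 mM) with ovalbumin, ATP-MgCl2, DTT / Controls: wells without proteasome as full block, compound-free enzyme plus substrate as uninhibited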
# HKDC1 inhibitor = inhibitors of human hexokinase HKDC1; Q2TB90; inhibition, % at 20 µM; recombinant HKDC1, G6PDH/diaphorase resazurin coupled fluorescence; actives 0.16% (n = 340,000);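 active = inhibition above about 35% when tested at 20 µM, limit read from the data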;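 note: plate controls were DMSO wells with enzyme for no effect and DMSO wells lacking enzyme for full effect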
# Target sequence (Q2TB90 whole entry, looked up): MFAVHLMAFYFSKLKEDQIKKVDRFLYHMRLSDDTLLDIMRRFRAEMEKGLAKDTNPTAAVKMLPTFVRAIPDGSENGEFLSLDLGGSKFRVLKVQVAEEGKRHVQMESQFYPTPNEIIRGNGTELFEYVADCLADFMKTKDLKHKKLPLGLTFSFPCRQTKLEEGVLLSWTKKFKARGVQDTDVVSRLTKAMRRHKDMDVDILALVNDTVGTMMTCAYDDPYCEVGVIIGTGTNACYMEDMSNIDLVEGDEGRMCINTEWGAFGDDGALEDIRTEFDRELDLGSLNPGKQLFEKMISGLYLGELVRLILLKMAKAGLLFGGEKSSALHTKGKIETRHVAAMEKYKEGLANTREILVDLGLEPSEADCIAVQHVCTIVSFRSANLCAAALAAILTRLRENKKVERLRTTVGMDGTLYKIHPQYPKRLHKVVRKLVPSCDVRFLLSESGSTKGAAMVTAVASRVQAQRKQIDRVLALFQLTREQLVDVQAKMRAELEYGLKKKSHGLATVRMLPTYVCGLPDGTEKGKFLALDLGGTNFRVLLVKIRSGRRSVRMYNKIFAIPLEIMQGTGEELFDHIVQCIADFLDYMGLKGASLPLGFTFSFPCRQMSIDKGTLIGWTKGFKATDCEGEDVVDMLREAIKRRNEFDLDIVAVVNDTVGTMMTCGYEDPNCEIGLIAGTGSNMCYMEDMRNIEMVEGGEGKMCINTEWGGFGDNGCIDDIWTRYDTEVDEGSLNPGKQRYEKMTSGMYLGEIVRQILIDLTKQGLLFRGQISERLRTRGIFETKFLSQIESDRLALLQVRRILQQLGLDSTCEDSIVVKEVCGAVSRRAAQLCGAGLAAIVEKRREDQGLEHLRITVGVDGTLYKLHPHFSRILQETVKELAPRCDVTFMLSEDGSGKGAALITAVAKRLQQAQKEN
#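 Assay system: recombinant HKDC1 hexokinase; detection: coupled resazurin fluorescence, excitation 525 nm, emission 613 nm; benchmarks: DMSO-plus-enzyme-mix negative control, buffer-substituted positive control; compound dosing: single 20 µM dose; schedule: 90 min at room temperature in dark; also added: glucose plus 1 mM ATP as hexokinase substrates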
# PAD4 FP inh = blocks human protein arginine deiminase 4; actives 0.41% (n = 330,000); inhibition, % at 6.36 µM; recombinant PAD4, RCA probe fluorescence polarization; Q9UM07;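 active = percent inhibition above a cutoff equal to the mean of all tested compounds plus 3 SD, cut at about 15% in these data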;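 note: 0% = PAD4 with RCA probe and DMSO and 100% = probe without PAD4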
# GSTO1 counter = blocks human GSTO1 in RBBP9 counter-screen. P78417. recombinant GSTO1, activity-based probe fluorescence polarization. actives 1.1% (n = 300,000). inhibition, % at 5.96 µM. AID 1974;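 active = inhibition above the campaign mean inhibition plus 3 SD, cut at about 35% in these data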;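 note: 0% = GSTO1-1 with DMSO and 100% = wells lacking GSTO1-1 enzyme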
# Fh CTSL1 inh = counter-screen for PFM18AAP inhibitors: inhibitors of F. hepatica cathepsin L1 | recombinant F. hepatica cathepsin L1, Z-Leu-Arg-MCA fluorescence | inhibition, % at 5.96 µM | actives 0.49% (n = 300,000) | AID 1906;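 active = inhibition above the mean of all tested compounds plus 3 SD, set per screening campaign, cut at about 17% in these data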;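 note: 0% = plate median of test compound wells and 100% = 1 µM Z-Phe-Ala-diazomethylketone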
# TDP2 absorb = TDP2 (human) inhibition, absorbance primary screen; O95551; recombinant TDP2, T5PNP hydrolysis, p-nitrophenol absorbance 415 nm; inhibition, % at 12.8 µM; actives 0.34% (n = 370,000); AID 720702;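 active = inhibition above the mean of all tested compounds plus 3 SD, set per campaign, cut at about 25% in these data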;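 note: 0% = DMSO with enzyme and 100% = buffer with substrate but no TDP2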
#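 System – recombinant human TDP2 · Quantity – TDP2 enzyme at 120 nM final · Doses – single concentration, 12.8 µM nominal, with 1% DMSO · Incubation – 2 h at 37 °C · Measured by – epi absorbance of p-nitrophenol freed from T5PNP by hydrolysis · Read-out – % inhibition relative to enzyme-containing and enzyme-free wells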
# Numbers without * were called inactive; x = no result shown.
SMILES,UCH37 DUB inh,HKDC1 inhibitor,PAD4 FP inh,GSTO1 counter,Fh CTSL1 inh,TDP2 absorb
CCOc1cc(N2CCOCC2)c(OCC)cc1NC(=O)COC(=O)c1cccc2ccccc12,0,-9,1,4,30*,-4
CC(C)CCOC(=O)/C(=C/c1ccco1)NC(=O)/C=C/c1ccccc1,2,2,-2,-4,22*,-10
Cc1cccc(OCC(=O)Nc2cc(C)on2)c1,34*,5,0,2,-3,2
COc1ccc(/C=C(\NC(=O)c2ccccc2)C(=O)NCc2ccco2)cc1OC,8,-8,3,-2,1,-7
C/C(CC1CC(COCCC(C)C)OC1=O)=N\NC(N)=S (centres undefined),x,5,6,2,21*,4
O=C(/C=C/Nc1ccc([N+](=O)[O-])cc1)c1ccc(Br)cc1,x,-5,-5,7,17*,-13
Cc1ccc(C(=O)Nc2ccc(C(=O)N/N=C/c3ccccn3)cc2)cc1,x,0,-8,0,19*,0
Cc1ccccc1OC(C)C(=O)NC1CCCC1 (centres undefined),28*,-3,0,6,5,2
Cc1cc(C)cc(N=Cc2ccc([N+](=O)[O-])s2)c1,10,14,-6,36*,4,14
COc1ccccc1C(=O)COC(=O)c1nc(Cl)ccc1Cl,-1,-2,2,6,0,5
O=c1[nH]c(=O)c2nnc(NN=Cc3ccccc3F)nc2[nH]1,13,x,x,x,x,x
O=C(CSc1nnc(-c2cnccn2)n1Cc1ccco1)c1ccc2ccccc2c1,3,4,-4,38*,4,-2
COc1cc(NC(=O)c2ccco2)c(OC)cc1NC(=O)CCC(=O)Nc1cc(C)ccc1C,-298,8,-4,6,5,-15
COc1ccc(C(=O)c2no[n+]([O-])c2C(=O)c2ccc(OC)cc2)cc1,8,17,-8,32,18*,-2
CC(=O)c1cccc(OCc2cc(C(=O)NCCC3=CCCCC3)no2)c1,22*,-3,-4,3,4,-12
Cc1nonc1NC(=O)CSc1nc2ccccc2[nH]1,5,-6,-6,5,17*,-3
CCOc1ccc(C(c2c(NC(=O)c3ccccc3)sc(C)c2C)N2CCN(CCO)CC2)cc1 (centres undefined),-5,4,-1,4,3,-5
Cc1ccc(NC(=O)c2cnccn2)c(C)c1,4,-6,-1,3,-6,-8
Br/C(C=NN1CCN(Cc2ccccc2)CC1)=C\c1ccccc1,2,x,x,x,x,x
CCOc1cc(N2CCOCC2)c(OCC)cc1NC(C)C(=O)N1CCN(CC)CC1 (centres undefined),2,11,x,x,x,45*
O=C(NN=Cc1ccsc1)c1c[nH]c2ccccc12,5,x,x,x,x,x
Cn1c(=O)n(C)c2cc(/C=N/NC(N)=S)ccc21,x,-1,-2,-16,33*,-3
CCC1C2CN(C(C)=O)CC=C2C(C#N)=C(N)C1(C#N)C#N (centres undefined),-14,1,0,3,-3,0
Clc1cnc(NN=Cc2ccco2)c(Cl)c1,9,x,x,x,x,x
Nc1n[nH]c(=S)n1N=C1C(=O)Nc2ccccc21,18,x,x,x,x,x
SMILES,UCH37 DUB inh,HKDC1 inhibitor,PAD4 FP inh,GSTO1 counter,Fh CTSL1 inh,TDP2 absorb
COc1cc2ccccc2cc1C(=O)NN=Cc1ccc2c(c1)OCO2,-31,x,x,x,x,x
CC(=O)Nc1cccc(C(=O)/C=C/c2ccco2)c1,0,-1,-2,-5,12,0
CCCCN(CCCC)C(=O)c1cc(Cl)ccc1[N+](=O)[O-],4,-7,-7,1,0,-8
CCCCCC(=O)N=Nc1c(O)[nH]c2ccc([N+](=O)[O-])cc12,1,-11,4,9,-2,5
CC(C)c1ccc(C=NNC(=O)c2ccc(-n3cnnn3)cc2)cc1,-1,x,x,x,x,x
O=C1CCCC(O)=C1N=Nc1ccc2c(c1)OCO2,20*,-3,-2,4,5,-14
CSc1ccccc1NC(=O)C1CCN(S(C)(=O)=O)CC1,0,-3,-2,35*,-1,12
CC(C)Oc1ccc(Br)cc1/C=N\NC(N)=S,x,-3,0,-5,47*,10
Cc1ccc(-n2c(C)cc(/C=C3\NC(=O)NC3=O)c2C)c(C)c1,-5,-6,-5,3,17*,-13
Clc1cc2c(cc1C=NNc1nc(N3CCOCC3)nc(N3CCOCC3)n1)OCO2,-1,x,x,x,x,x
Clc1ccc(Cl)c(OCc2cc(-c3ccccc3Cl)on2)c1,3,5,2,19,19*,3
COc1ccc(-n2nc3c(N4CCC(C(=O)N5CCCCCC5)CC4)nnc(C)c3c2C)cc1,x,-3,-7,3,28*,12
CN(C)c1ccnc(-n2cccc2C=NO)c1C#N,4,x,x,x,x,x
CN(CCC#N)C(=O)COC(=O)C1c2ccccc2Oc2ccccc21,0,-5,-1,3,-3,-11
CCOc1ccccc1NC(=O)c1oc2ccccc2c1NC(=O)C1CCCO1 (centres undefined),-25,-6,1,1,18*,-8
c1ccc(C2=Nc3ccccc3SC2c2nc3ccccc3[nH]2)cc1 (centres undefined),x,x,28*,13,4,x
Cc1cc(C)c2c(N)c(C(=O)Nc3ncc(C)s3)sc2n1,-219,9,2,-15,17*,-15
O=C(c1ccco1)N1CCN(C(c2ccccc2Cl)c2nnnn2CC2CCCO2)CC1 (centres undefined),0,-8,-1,9,19*,-13
Cn1c(=O)c2cc(S(=O)(=O)NC(Cc3ccccc3)C(=O)NCc3ccco3)ccc2n(C)c1=O (centres undefined),3,-6,-3,4,31*,-11
O=C(NCCC1=CCCCC1)c1cc(COc2c(F)cccc2F)on1,-2,4,1,0,-4,5
O=C(Nc1ccc(Cl)cc1)c1ccc2c(c1)S(=O)(=O)c1ccccc1C2=O,28*,-7,-3,1,-1,10
Cn1c(=O)c2c(nc(NCc3ccccc3)n2C)n(C)c1=O,1,-2,-1,0,1,6
C=CCOc1ccc(C=NNC(=O)c2c(C)nc3ccc(Cl)cn23)cc1,3,x,x,x,x,x
CN(CCCNC(=O)c1ccc(C=NO)nc1)CCCN(C)Cc1ccccc1,2,x,x,x,x,x
Nc1cc(Cl)ccc1N1CCCCC1,-1,-7,-1,0,0,2
CC(C)C(C(=O)Nc1ccccc1)N1C(=O)c2ccccc2C1=O (centres undefined),9,-3,-6,7,6,3
CCN(CC)c1ccc(/C=C2/C(=O)ON=C2C)cc1,5,-3,-4,9,5,10
